pEC50, pIC50: −log10 of the molar value. Activity calls are given as the source filed them. How the calls were made is not given here.
Tests used:
[1] = test system: K562; experiment: Cytostatic activity against human K562 cells after 72 hrs by MTT assay; type: functional, cell-based; conditions: K562, 72 h
Summary of the method: (§1)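 IC50 is the concentration that cuts cell growth by 50%, read by quantitative metabolic MTT staining after a 3-day treatment. The resistant sublines were made by raising the concentration of the cytotoxic drug step by step. CEM-DNR-bulk (daunorubicin-selected) stably overexpresses mrp-1. K562-TAX (paclitaxel-selected) expresses only mdr-1. HCT116p53−/− carries null p53 alleles. BJ and MRC-5 are nonmalignant fibroblasts.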

[2] = Antiproliferative activity against human HeLaS3 cells after 72 hrs by XTT assay; type: functional, cell-based; conditions: HeLa S3, 72 h
Summary of the method: (§2)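 Antiproliferative test on HL-60 promyelocytic leukemia and HeLa S3 cervical carcinoma cells growing in liquid suspension.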

[3] = test system: Staphylococcus aureus; experiment: Antibacterial activity against Staphylococcus aureus CCM 3953 after 24 hrs; type: functional, organism-based
[4] = Cytotoxicity against human HuH7 cells infected with Hepatitis C virus subtype 1b; type: cell-based, Huh-7
[5] = test system: Hepatitis C virus; experiment: Antiviral activity against Hepatitis C virus subtype 2a infected in human HuH7 cells; type: functional, organism-based, Hepacivirus hominis; conditions: genotype 2a, Huh-7
[6] = test system: K562; experiment: Cytostatic activity against paclitaxel-resistant human K562 cells after 72 hrs by MTT assay; type: functional, cell-based; conditions: K562, 72 h; summary of the method: as §1
[7] = test system: Hepatitis C virus; experiment: Antiviral activity against Hepatitis C virus subtype 1b infected in human HuH7 cells; type: functional, organism-based, Hepacivirus hominis; conditions: genotype 1b, Huh-7
[8] = test system: Escherichia coli; experiment: Antibacterial activity against Escherichia coli CCM 3954 after 24 hrs; type: functional, organism-based
[9] = test system: Staphylococcus aureus; experiment: Antibacterial activity against methicillin-resistant Staphylococcus aureus MRSA 4591 after 24 hrs; type: functional, organism-based
[10] = test system: Staphylococcus haemolyticus; experiment: Antibacterial activity against methicillin-resistant Staphylococcus haemolyticus A/16568 after 24 hrs; type: functional, organism-based
[11] = test system: Pseudomonas aeruginosa; experiment: Antibacterial activity against Pseudomonas aeruginosa CCM 3955 after 24 hrs; type: functional, organism-based
[12] = test system: HCT-116; experiment: Cytostatic activity against human HCT116 cells after 72 hrs by MTT assay; type: functional, cell-based; conditions: HCT-116, 72 h; summary of the method: as §1
[13] = test system: HCT-116; experiment: Cytostatic activity against p53-deficient human HCT116 cells after 72 hrs by MTT assay; type: functional, cell-based; conditions: HCT-116, 72 h; summary of the method: as §1
[14] = test system: Pseudomonas aeruginosa; experiment: Antibacterial activity against multi-resistant Pseudomonas aeruginosa A/16575 after 24 hrs; type: functional, organism-based
[15] = test system: CCRF-CEM; experiment: Cell cycle arrest in human CCRF-CEM cells assessed as accumulation at sub-G1 phase at IC50 after 24 hrs by propidium iodide staining-based flow cytometric analysis (reference value: 9.6%); type: functional
[16] = test system: CCRF-CEM; experiment: Cytostatic activity against human CCRF-CEM cells after 72 hrs by MTT assay; type: functional, cell-based; summary of the method: as §1
[17] = test system: MRC5; experiment: Cytostatic activity against human MRC5 cells after 72 hrs by MTT assay; type: ADME, cell-based; conditions: MRC5, 72 h; summary of the method: as §1
[18] = test system: HepG2; experiment: Antiproliferative activity against human HepG2 cells after 72 hrs by XTT assay; type: functional, cell-based; conditions: HepG2, 72 h
[19] = test system: Escherichia coli; experiment: Antibacterial activity against multi-resistant Escherichia coli C/16702 after 24 hrs; type: functional, organism-based
[20] = test system: A549; experiment: Cytostatic activity against human A549 cells after 72 hrs by MTT assay; type: functional, cell-based; conditions: A549, 72 h; summary of the method: as §1
[21] = test system: Candida albicans; experiment: Antifungal activity against Candida albicans after 48 hrs; type: functional, organism-based
[22] = test system: HL-60; experiment: Antiproliferative activity against human HL60 cells after 72 hrs by XTT assay; type: functional, cell-based; conditions: HL-60, 72 h; summary of the method: as §2
[23] = test system: Candida tropicalis; experiment: Antifungal activity against Candida tropicalis after 48 hrs; type: functional, organism-based
[24] = Cytostatic activity against human CEM-DNR-bulk cells after 72 hrs by MTT assay; type: functional, cell-based; summary of the method: as §1
[25] = test system: Pichia kudriavzevii; experiment: Antifungal activity against Candida crusei after 48 hrs; type: functional, organism-based
[26] = test system: CCRF-CEM; experiment: Inhibition of RNA synthesis in human CCRF-CEM cells assessed as BrU-positive cells at IC50 after 24 hrs by propidium iodide staining-based flow cytometric analysis (reference value: 43.3%); type: functional; set-up: scale not given: the % may be the effect or the level left
[27] = test system: CCRF-CEM; experiment: Mitotic arrest in human CCRF-CEM cells assessed as pH3Ser10-positive cells at IC50 after 24 hrs by propidium iodide staining-based flow cytometric analysis (reference value: 1.4%); type: functional
[28] = test system: Enterococcus faecalis; experiment: Antibacterial activity against Enterococcus faecalis CCM 4224 after 24 hrs; type: functional, organism-based
[29] = test system: CCRF-CEM; experiment: Cell cycle arrest in human CCRF-CEM cells assessed as accumulation at G2/M phase at IC50 after 24 hrs by propidium iodide staining-based flow cytometric analysis (reference value: 14.2%); type: functional
[30] = test system: BJ; experiment: Cytostatic activity against human BJ cells after 72 hrs by MTT assay; type: ADME, cell-based; summary of the method: as §1
[31] = test system: Candida parapsilosis; experiment: Antifungal activity against Candida parapsilosis after 48 hrs; type: functional, organism-based
[32] = Cytotoxicity against human HuH7 cells infected with Hepatitis C virus subtype 2a; type: cell-based, Huh-7
[33] = test system: CCRF-CEM; experiment: Inhibition of DNA synthesis in human CCRF-CEM cells assessed as BrdU-positive cells at IC50 after 24 hrs by propidium iodide staining-based flow cytometric analysis (reference value: 50.1%); type: functional; set-up: scale not given: the % may be the effect or the level left
[34] = test system: CCRF-CEM; experiment: Cell cycle arrest in human CCRF-CEM cells assessed as accumulation at G1 phase at IC50 after 24 hrs by propidium iodide staining-based flow cytometric analysis (reference value: 41%); type: functional
[35] = test system: CCRF-CEM; experiment: Cell cycle arrest in human CCRF-CEM cells assessed as accumulation at S phase at IC50 after 24 hrs by propidium iodide staining-based flow cytometric analysis (reference value: 44.8%); type: functional

Row | Compound | pIC50 [1] | pIC50 [2] | Activity [3] | CC50 [4] [nM] | pEC50 [5] | pIC50 [6] | pEC50 [7] | Activity [8] | Activity [9] | Activity [10] | Activity [11] | pIC50 [12] | Activity [14] | Activity [15] [%] | pIC50 [16] | pIC50 [17] | Activity [19] | pIC50 [20] | Activity [21] | Activity [23] | further results
1 | COc1ncnc2c1c(-c1cccs1)cn2[C@@H]1O[C@H](CO)[C@@H](O)[C@H]1O | 7.15 | 5.75 | inactive | > 44000 | < 4.36 | 5.21 | 5.97 | inactive | inactive | inactive | inactive | 7.10 | inactive | 7.5 | 7.05 | 4.36 | inactive | 5.31 | inactive | inactive | pIC50 [13]: 6.36; pIC50 [18]: 4.86; pIC50 [22]: 7.10; pIC50 [24]: 4.92; Activity [25]: inactive; Activity [26]: 0.1%; Activity [27]: 1.1%; Activity [28]: inactive; Activity [29]: 9.8%; pIC50 [30]: 4.20; Activity [31]: inactive; CC50 [32]: > 44000 nM
2 | Nc1ncnc2c1c(-c1cccs1)cn2[C@@H]1O[C@H](CO)[C@@H](O)[C@H]1O | 7.52 | 7.70 | inactive | > 44000 | < 4.36 | 7.70 | < 4.36 | inactive | inactive | inactive | inactive | 8.00 | inactive | 18.6 | 7.70 | 4.40 | inactive | 7.40 | inactive | inactive | Activity [33]: 52.4%; pIC50 [24]: 6.77; Activity [25]: inactive; Activity [26]: 15.2%; Activity [27]: 1.4%; Activity [28]: inactive; Activity [29]: 10.1%; Activity [34]: 50.6%; pIC50 [30]: 4.18; Activity [31]: inactive; CC50 [32]: > 44000 nM; Activity [35]: 39.2%

Reference: ChEMBL document CHEMBL3124843, “Synthesis, cytostatic, antimicrobial, and anti-HCV activity of 6-substituted 7-(het)aryl-7-deazapurine ribonucleosides” (J Med Chem, 2014)
